Experimental data published in paper PMC11613628 (Journal of Medicinal Chemistry, 2024).
Entries after “also recorded” stand apart in the source; their conditions may differ. Read-outs that look alike come from different tables or passages of the source. Where a SMILES comes first, the peptide text is derived from it. Bridges are numbered along the chain shown (N, C = ends). [ ]: non-standard residue; d: D form. Tyr(SO2F) = N[C@@H](Cc1ccc(OS(=O)(=O)F)cc1)C(=O)O; S5 = C=CCCC[C@](C)(N)C(=O)O

How the values were obtained:
[1] = molecular target: T1, 6×His-tagged hMcl-1(172–323) (Homo sapiens, UniProt Q07820); conditions: against hMcl-1; previously identified minimal binding peptide; cited from earlier work
T1 sequence (Q07820 172-323): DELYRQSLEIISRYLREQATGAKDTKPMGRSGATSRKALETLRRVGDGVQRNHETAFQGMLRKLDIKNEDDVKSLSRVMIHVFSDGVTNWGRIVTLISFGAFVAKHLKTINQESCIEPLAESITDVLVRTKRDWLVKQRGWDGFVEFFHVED

[2] = Chemical stability in aqueous buffer by 1D 1H and 19F NMR; assay type: physicochemical; conditions: 100 μM in 50 mM phosphate pH 7.5, 150 mM NaCl; up to 48 h
In short: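 Test compound at 100 μM in 50 mM phosphate pH 7.5, 150 mM NaCl. 1D 1H spectra were collected at set time points, and 19F 1D spectra were recorded in the same buffer at various time points on a 600 MHz instrument. Stability was judged from changes in the spectra over time.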

hMcl-1(172–323) [3] = molecular target: T2, hMcl-1(172–323) (Homo sapiens, UniProt Q07820); test: SDS gel electrophoresis, covalent adduct formation; assay type: binding; conditions: 10 μM protein, 100 μM compound
T2 sequence (Q07820 172-323): as above
In short: (§1)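 Wild-type, His224Ala, His252Ala or Lys234Ala hMcl-1(172–323) (10 μM) was incubated with or without 100 μM test agent in 50 mM phosphate pH 7.5, 150 mM NaCl, 1% DMSO. Samples ran on 12% Bis-Tris SDS-PAGE with MOPS running buffer and protein stain. Mutants were sampled at 7 h. Wild type was also sampled over a time course, and complex formation was estimated qualitatively from the gel.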

hMcl-1 = hMcl-1 (Homo sapiens, UniProt Q07820); test: Kinetic measurements with the DELFIA assay; assay type: binding
Chain of hMcl-1 (Q07820 172-323): as above
In short: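 In the DELFIA format, wells with 16 nM Mcl-1 and 1:2000 Eu–N1 anti-6×His antibody were incubated 2 h, then with test compound for 0, 2, 5, 10, 20 and 40 min. Wells were washed three times and given enhancement solution for 10 min, then Eu fluorescence was read (excitation 340, emission 615). kobs came from the slope of % inhibition versus time, plotted against concentration and fitted hyperbolically to give KI and kinact.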

[4] = Plasma stability by 1D 1H NMR; assay type: in vitro ADME; conditions: human plasma in PBS
[5] = molecular target: His224Ala hMcl-1(172–323) (Homo sapiens, UniProt Q07820, H224A); test: LC-MS analysis of covalent complex, His224Ala mutant; assay type: binding; conditions: 10 μM protein, 100 μM compound, 7 h
Chain of His224Ala hMcl-1(172–323) (Q07820 172-323 H224A): as the sequence (Q07820 172-323) above, with H53A counted along it

[6] = molecular target: T1, 6×His-tagged hMcl-1(172–323); test: DELFIA displacement assay; assay type: binding
In short: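 6×His-tagged hMcl-1(172–323) (16 nM) in a heterogeneous DELFIA format. The test agent displaces a biotinylated BIM BH3 reference peptide. Test agent was preincubated with protein for a fixed time (2 h for the peptide series) before dose–response measurement. IC50 was taken from the dose–response curves, and the ratio line is the ratio of these IC50 values.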

hMcl-1(172–323) [7] = molecular target: T2, hMcl-1(172–323); test: LC-MS analysis of covalent complex; assay type: binding; conditions: 10 μM protein, 100 μM compound, 7 h, room temperature
6×His-hBfl-1(1–149) = test: DELFIA displacement assay against hBfl-1; assay type: binding, human; conditions: same experimental conditions as the hMcl-1 DELFIA assay
[8] = molecular target: hMcl-1(172–323) His224Ala (Homo sapiens, UniProt Q07820, H224A); test: SDS gel electrophoresis, His224Ala mutant; assay type: binding; conditions: 100 μM compound, 7 h
Chain of hMcl-1(172–323) His224Ala (Q07820 172-323 H224A): as the sequence (Q07820 172-323) above, with H53A counted along it
In short: as §1

[9] = molecular target: hMcl-1(172–323) His252Ala (Homo sapiens, UniProt Q07820, H252A); test: SDS gel electrophoresis, His252Ala mutant; assay type: binding; conditions: 100 μM compound, 7 h
Chain of hMcl-1(172–323) His252Ala (Q07820 172-323 H252A): as the sequence (Q07820 172-323) above, with H81A counted along it
In short: as §1

[10] = molecular target: hMcl-1(172–323) Lys234Ala (Homo sapiens, UniProt Q07820, K234A); test: SDS gel electrophoresis, Lys234Ala mutant; assay type: binding; conditions: 100 μM compound, 7 h
Chain of hMcl-1(172–323) Lys234Ala (Q07820 172-323 K234A): as the sequence (Q07820 172-323) above, with K63A counted along it
In short: as §1

IAEQLRRIGDRF
IC50 [1]: 250 nM

CC[C@H](C)[C@H](NC(C)=O)C(=O)N[C@@H](C)C(=O)N[C@@]1(C)CCC/C=C\CCC[C@@](C)(C(=O)N[C@H](C(=O)NCC(=O)N[C@@H](CC(=O)O)C(=O)N[C@@H](CCCNC(=N)N)C(=O)N[C@@H](Cc2ccc(OS(=O)(=O)F)cc2)C(N)=O)[C@@H](C)CC)NC(=O)[C@H](CCCNC(=N)N)NC(=O)[C@H](CC(C)C)NC(=O)[C@H](CCC(N)=O)NC1=O [compound 9] (Ac-IA[S5]QLR[S5]IGDR[Tyr(SO2F)]-NH2; staple (Z) 3-7)
chemical stability in aqueous buffer [2]: No significant spectral changes were observed; also recorded: did not observe any degradation | time to approximately 50% complex formation (hMcl-1(172–323) [3]; qualitative from gel): ~1 h | time to complete (or nearly complete) adduct formation (hMcl-1(172–323) [3]; qualitative from gel): ≤ 4 h | kinact/KI (hMcl-1): 67000 ± 3e+07 M⁻¹ s⁻¹ | plasma stability ([4]; 8 h): remains mostly intact | remaining after incubation in plasma ([4]; 24 h): ~40% | covalent adduct by mass spectrometry [5]: could not form a covalent adduct | IC50 [6]: 5.8 ± 0.9 nM | covalent adduct by mass spectrometry (hMcl-1(172–323) [7]): corresponding to the anticipated mass of the covalent adduct | times less active against hBfl-1(1–149) than hMcl-1 (6×His-hBfl-1(1–149)): ~160 times

CC[C@H](C)[C@H](NC(C)=O)C(=O)N[C@@H](C)C(=O)N[C@@H](CCC(=O)O)C(=O)N[C@@H](CCC(N)=O)C(=O)N[C@@H](CC(C)C)C(=O)N[C@@H](CCCNC(=N)N)C(=O)N[C@@H](CCCNC(=N)N)C(=O)N[C@H](C(=O)NCC(=O)N[C@@H](CC(=O)O)C(=O)N[C@@H](CCCNC(=N)N)C(=O)N[C@@H](Cc1ccc(OS(=O)(=O)F)cc1)C(N)=O)[C@@H](C)CC [compound 6] (Ac-IAEQLRRIGDR[Tyr(SO2F)]-NH2)
band shift (stable adduct) (hMcl-1(172–323) [3]; 7 h incubation): band shift | band shift (stable adduct) [8]: not with the His224Ala mutant | covalent adduct by mass spectrometry [5]: no MW increase was observed | band shift (stable adduct) [9]: band shifts | IC50 [6]: 8.1 nM | covalent adduct by mass spectrometry (hMcl-1(172–323) [7]): forms a stable 1:1 complex | band shift (stable adduct) [10]: band shifts
